This is an account of results in ChEMBL document CHEMBL1629643, “Naturally occurring Class A ss-lactamases from the Burkholderia cepacia complex” (Antimicrob Agents Chemother, 2009).

The MIC is the lowest concentration that inhibits growth of the organism. A low value points to inhibition by little substance. A word on the kcat/Km: it is the turnover number divided by the Michaelis constant. What is called Km is the concentration of substrate that gives half-maximal velocity. The term kcat denotes the number of substrate molecules converted per active site and unit of time at saturation.

Converted amounts (≈) assume the structure as drawn.

Series [1] concerns Burkholderia cenocepacia. The series can be described thus: Antimicrobial activity against Burkholderia cenocepacia 212 expressing beta-lactamase PenB3. Type of series: functional. The method in brief:
(§1)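 MICs measured by broth microdilution and by Etest on clinical B. cenocepacia isolates grown for 18 h in Trypticase soy broth (30°C and 37°C). Susceptibility was read against CLSI guidelines.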

In series [2] the test system is Burkholderia cenocepacia. The series can be described thus: Antimicrobial activity against Burkholderia cenocepacia 07-34 expressing beta-lactamase PenB1. Format: functional. The procedure, abridged:
as §1

Series [3] deals with Escherichia coli. Nature of the series: Antimicrobial activity against Escherichia coli TOP10 harboring beta-lactamase PenB1. Type of series: functional. The procedure, abridged: (§2)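 MICs by broth microdilution and Etest, interpreted per CLSI guidelines. Strains tested were host E. coli TOP10, and TOP10 carrying pBcSau13 (pBK-CMV vector, kanamycin-resistant) holding a Sau3AI fragment of B. cenocepacia 212 DNA that encodes PenB1.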

The test system of series [4] is Burkholderia cenocepacia. The series can be described thus: Antimicrobial activity against Burkholderia cenocepacia 09-54 expressing beta-lactamase PenB2. Format: functional. The method in brief: as §1
The subject of series [5] is Burkholderia cenocepacia. Nature of the series: Antimicrobial activity against Burkholderia cenocepacia 5007902 expressing beta-lactamase PenB4. Type of series: functional. The method in brief:
as §1

Series [6] has as its system Escherichia coli. Nature of the series: Antimicrobial activity against Escherichia coli TOP10. Type of series: functional. The procedure, abridged: as §2
Substrate in series [7]: C[C@H]1[C@H](NC(=O)/C(=N\OC(C)(C)C(=O)O)c2csc(N)n2)C(=O)N1S(=O)(=O)O
Conditions: Burkholderia cenocepacia; 07-34.

Substrate in series [8]: CC(=O)OCC1=C(C(=O)O)N2C(=O)[C@@H](NC(=O)Cc3cccs3)[C@H]2SC1
Conditions: Burkholderia cenocepacia; 07-34.

Substrate in series [9]: CO/N=C(\C(=O)N[C@@H]1C(=O)N2C(C(=O)[O-])=C(C[N+]3(C)CCCC3)CS[C@H]12)c1csc(N)n1
To be noted: Burkholderia cenocepacia; 07-34.

Substrate in series [10]: CC(C)(O/N=C(\C(=O)N[C@@H]1C(=O)N2C(C(=O)[O-])=C(C[n+]3ccccc3)CS[C@H]12)c1csc(N)n1)C(=O)O
Conditions: Burkholderia cenocepacia; 07-34.

Substrate in series [11]: CCN1CCN(C(=O)N[C@@H](C(=O)N[C@@H]2C(=O)N3[C@@H]2SC(C)(C)[C@@H]3C(=O)O)c2ccccc2)C(=O)C1=O
Conditions: Burkholderia cenocepacia; 07-34.

Substrate in series [12]: CC1(C)S[C@@H]2[C@H](NC(=O)[C@H](N)c3ccccc3)C(=O)N2[C@H]1C(=O)O
To be noted: Burkholderia cenocepacia; 07-34.

Substrate in series [13]: CO/N=C(\C(=O)N[C@@H]1C(=O)N2C(C(=O)O)=C(COC(C)=O)CS[C@H]12)c1csc(N)n1
Conditions: Burkholderia cenocepacia; 07-34.

Substrate in series [14]: CC1(C)S[C@@H]2[C@H](NC(=O)[C@H](C(=O)O)c3ccsc3)C(=O)N2[C@H]1C(=O)O
Conditions: Burkholderia cenocepacia; 07-34.

Substrate in series [15]: CO/N=C(\C(=O)N[C@@H]1C(=O)N2C(C(=O)O)=C(COC(N)=O)CS[C@H]12)c1ccco1
Conditions: Burkholderia cenocepacia; 07-34.

Substrate in series [16]: C[C@@H](O)[C@H]1C(=O)N2C(C(=O)O)=C(S[C@@H]3CN[C@H](C(=O)N(C)C)C3)[C@H](C)[C@H]12
To be noted: Burkholderia cenocepacia; 07-34.

Substrate in series [17]: CC1(C)S[C@@H]2[C@H](NC(=O)Cc3ccccc3)C(=O)N2[C@H]1C(=O)O
To be noted: Burkholderia cenocepacia; 07-34.

Substrate in series [18]: C[C@@H](O)[C@H]1C(=O)N2C(C(=O)O)=C(SCCNC=N)C[C@H]12
Conditions: Burkholderia cenocepacia; 07-34.

Substrate in series [19]: C[C@H]1[C@H](NC(=O)/C(=N\OC(C)(C)C(=O)O)c2csc(N)n2)C(=O)N1S(=O)(=O)O
To be noted: Burkholderia cenocepacia; 07-34. The source holds these as a separate data set.

Substrate in series [20]: CC(=O)OCC1=C(C(=O)O)N2C(=O)[C@@H](NC(=O)Cc3cccs3)[C@H]2SC1
To be noted: Burkholderia cenocepacia; 07-34. This is another data set of the same source.

Substrate in series [21]: CO/N=C(\C(=O)N[C@@H]1C(=O)N2C(C(=O)[O-])=C(C[N+]3(C)CCCC3)CS[C@H]12)c1csc(N)n1
Conditions: Burkholderia cenocepacia; 07-34. The source holds these as a separate data set.

Substrate in series [22]: CC(C)(O/N=C(\C(=O)N[C@@H]1C(=O)N2C(C(=O)[O-])=C(C[n+]3ccccc3)CS[C@H]12)c1csc(N)n1)C(=O)O
Conditions: Burkholderia cenocepacia; 07-34. The source holds these as a separate data set.

Substrate in series [23]: CCN1CCN(C(=O)N[C@@H](C(=O)N[C@@H]2C(=O)N3[C@@H]2SC(C)(C)[C@@H]3C(=O)O)c2ccccc2)C(=O)C1=O
To be noted: Burkholderia cenocepacia; 07-34. The source holds these as a separate data set.

Substrate in series [24]: CC1(C)S[C@@H]2[C@H](NC(=O)[C@H](N)c3ccccc3)C(=O)N2[C@H]1C(=O)O
To be noted: Burkholderia cenocepacia; 07-34. The source holds these as a separate data set.

Substrate in series [25]: CO/N=C(\C(=O)N[C@@H]1C(=O)N2C(C(=O)O)=C(COC(C)=O)CS[C@H]12)c1csc(N)n1
Conditions: Burkholderia cenocepacia; 07-34. This is another data set of the same source.

Substrate in series [26]: CC1(C)S[C@@H]2[C@H](NC(=O)[C@H](C(=O)O)c3ccsc3)C(=O)N2[C@H]1C(=O)O
To be noted: Burkholderia cenocepacia; 07-34. This is another data set of the same source.

Substrate in series [27]: CO/N=C(\C(=O)N[C@@H]1C(=O)N2C(C(=O)O)=C(COC(N)=O)CS[C@H]12)c1ccco1
To be noted: Burkholderia cenocepacia; 07-34. This is another data set of the same source.

Substrate in series [28]: C[C@@H](O)[C@H]1C(=O)N2C(C(=O)O)=C(S[C@@H]3CN[C@H](C(=O)N(C)C)C3)[C@H](C)[C@H]12
Conditions: Burkholderia cenocepacia; 07-34. This is another data set of the same source.

Substrate in series [29]: CC1(C)S[C@@H]2[C@H](NC(=O)Cc3ccccc3)C(=O)N2[C@H]1C(=O)O
Conditions: Burkholderia cenocepacia; 07-34. The source holds these as a separate data set.

Substrate in series [30]: C[C@@H](O)[C@H]1C(=O)N2C(C(=O)O)=C(SCCNC=N)C[C@H]12
Conditions: Burkholderia cenocepacia; 07-34. The source holds these as a separate data set.

For `CC1(C)S[C@@H]2[C@H](NC(=O)[C@H](C(=O)O)c3ccsc3)C(=O)N2[C@H]1C(=O)O` [TICARCILLIN], the MIC is 512 µg/mL (≈ 1330 µM) in series [1]; 512 µg/mL (≈ 1330 µM) in series [2]; 512 µg/mL (≈ 1330 µM) in series [3]; 512 µg/mL (≈ 1330 µM) in series [4]; 512 µg/mL (≈ 1330 µM) in [5]; 4 µg/mL (≈ 10.4 µM) in series [6].
On to `CO/N=C(\C(=O)N[C@@H]1C(=O)N2C(C(=O)O)=C(COC(C)=O)CS[C@H]12)c1csc(N)n1` [CEFOTAXIME], for which the MIC came to 512 µg/mL (≈ 1120 µM) in series [1]; 1 µg/mL (≈ 2.2 µM) in [2]; 0.25 µg/mL (≈ 0.549 µM) in [3]; 512 µg/mL (≈ 1120 µM) in series [4]; 4 µg/mL (≈ 8.78 µM) in [5]; 0.06 µg/mL (≈ 0.132 µM) in [6].
With `CO/N=C(\C(=O)N[C@@H]1C(=O)N2C(C(=O)O)=C(COC(N)=O)CS[C@H]12)c1ccco1` [CEFUROXIME], the MIC in series [1] turned out to be 512 µg/mL (≈ 1210 µM); in [2], 16 µg/mL (≈ 37.7 µM); in series [3], 16 µg/mL (≈ 37.7 µM); in series [4], 512 µg/mL (≈ 1210 µM); in series [5], 32 µg/mL (≈ 75.4 µM); in series [6] it was 8 µg/mL (≈ 18.9 µM).
As for `C[C@H]1[C@H](NC(=O)/C(=N\OC(C)(C)C(=O)O)c2csc(N)n2)C(=O)N1S(=O)(=O)O` [AZTREONAM], the MIC in [1] came to 512 µg/mL (≈ 1180 µM); in series [2] it was 4 µg/mL (≈ 9.19 µM); in series [3] it was 0.5 µg/mL (≈ 1.15 µM); in series [4], 512 µg/mL (≈ 1180 µM); in series [5] it was 16 µg/mL (≈ 36.7 µM).

B1: PenB class A beta-lactamase (Burkholderia cenocepacia), B8R6A5 (protein)
chain: MTYSSKRRTLLLAAATAPLVLTATACASRQAAAPDPATAAAAAAADAMAPAAAAATLADLERDAGGRLGVCAIDTASGRVIEHRAGERFPFCSTFKAMLSAAVLAQSVERPGLLQQRVKYTKADLVNYSPVSEKHVGAGMTVAALCEATIQYSDNSAANLLMKLIGGPSAVTAYARSIGDDAFRLDRWETELNTALPGDPRDTTTPAAMAASIRVLTLGDALPAAQRAQLVAWLRGNKVGDKRIRAGVPAGWTVGDKTGTGDYGTTNDAGVIWPTSRAPIVLAVYYTQTRADARAKDDVIASVARIVAQTFG
As for B1, the kcat/Km stood at 1e+07 M⁻¹ s⁻¹ in [7]; 3e+06 M⁻¹ s⁻¹ in [8]; 1e+07 M⁻¹ s⁻¹ in [9]; 500000 M⁻¹ s⁻¹ in series [10]; 500000 M⁻¹ s⁻¹ in series [11]; 700000 M⁻¹ s⁻¹ in series [12]. Besides, the kcat/Km in series [13] came to 130000 M⁻¹ s⁻¹; in [14] it was 250000 M⁻¹ s⁻¹; in series [15] it was 2.1e+06 M⁻¹ s⁻¹; in series [16] it was 500 M⁻¹ s⁻¹; in [17], 5.2e+06 M⁻¹ s⁻¹; in series [18] it was 2e+06 M⁻¹ s⁻¹. Further, the Km was determined as 2500 µM in series [19]; 100 µM in series [20]; 1000 µM in series [21]; 3000 µM in series [22]; 10 µM in [23]; 100 µM in [24]. The Michaelis-Menten constant (Km) came out at 150 µM in series [25]; 60 µM in [26]; 80 µM in series [27]; 2500 µM in series [28]; 25 µM in series [29]; 60 µM in series [30]. Besides, the kcat in [19] came to 30 s⁻¹; in [20], 300 s⁻¹; in series [21] it was 10 s⁻¹; in series [22], 1.5 s⁻¹; in series [23], 5 s⁻¹; in [24], 70 s⁻¹. For the same molecule, the turnover number (kcat) stood at 20 s⁻¹ in [25]; 15 s⁻¹ in series [26]; 170 s⁻¹ in series [27]; 1 s⁻¹ in series [28]; 130 s⁻¹ in [29]; 0.1 s⁻¹ in series [30].
